Experiments:
[1] = target: Major prion protein (Homo sapiens) (UniProt P04156); test: Binding affinity to truncated human PrPC at 40 uM
How it was run: (§1)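 SPR at 25 °C, 30 µL/min. Each PrPC form was amine-coupled at 2 µg/mL onto a CM5 dextran chip via NHS/EDC, with ethanolamine block; flow cell 1 served as control. Ligand at 40 µM, 1 min association, 3 min dissociation, with DMSO calibration. Binding expressed as %RU_max, normalised for immobilised RU and molecular weights.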

[2] = target: Major prion protein (Mus musculus) (UniProt P04925); test: Binding affinity to mouse PrPC at 40 uM; how it was run: as §1
Chain of Major prion protein (Mus musculus) (P04925 whole entry): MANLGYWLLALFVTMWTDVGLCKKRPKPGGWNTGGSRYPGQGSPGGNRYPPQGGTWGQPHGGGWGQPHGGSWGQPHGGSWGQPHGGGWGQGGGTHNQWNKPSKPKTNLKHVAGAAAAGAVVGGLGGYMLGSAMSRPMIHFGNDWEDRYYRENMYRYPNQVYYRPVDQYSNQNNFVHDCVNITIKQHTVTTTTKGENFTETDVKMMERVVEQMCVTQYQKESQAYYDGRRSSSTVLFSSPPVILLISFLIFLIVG

[3] = target: Major prion protein (Homo sapiens) (UniProt P04156); test: Binding affinity to human PrPC at 40 uM; how it was run: as §1

Row | Structure (SMILES) | RUmax [1] | RUmax [2] | RUmax [3]
1 | COC(=O)c1ccc(Sc2nc(N)c(C#N)c(-c3ccccc3)c2C#N)cc1 | 0% | 0% | 0%
2 | COC(=O)c1ccc(Sc2nc(N)c(C#N)c(-c3ccc(O)cc3)c2C#N)cc1 | 0% | 0% | 0%
3 | N#Cc1c(N)nc(Sc2ccccc2)c(C#N)c1-c1ccccc1 | 0% | 0% | 0%
4 | COC(=O)c1ccc(Sc2nc(N)c(C#N)c(-c3ccc(C(=O)OC)cc3)c2C#N)cc1 | 0% | 0% | 0%
5 | COc1ccc(-c2c(C#N)c(N)nc(Sc3ccccc3)c2C#N)cc1 | 0% | 0% | 0%
6 | COc1cccc(-c2c(C#N)c(N)nc(Sc3ccccc3)c2C#N)c1 | 0% | 0% | 0%
7 | CC(=O)c1ccc(-c2c(C#N)c(N)nc(Sc3ccc(O)cc3)c2C#N)cc1 | 0% | 0% | 0%
8 | N#Cc1c(N)nc(Sc2cccc(O)c2)c(C#N)c1-c1ccccc1 | 37.6% | 60.6% | 70.3%
9 | N#Cc1c(N)nc(Sc2ccc(O)cc2)c(C#N)c1-c1ccc(O)c(F)c1 | 28% | 53.8% | 44.2%
10 | CC(=O)Nc1ccc(Sc2nc(N)c(C#N)c(-c3c(F)cccc3F)c2C#N)cc1 | 20% | 40.1% | 37.3%
11 | COc1ccc(-c2c(C#N)c(N)nc(Sc3cccc(Cl)c3)c2C#N)cc1 | 0% | 0% | 0%
12 | N#Cc1c(N)nc(Sc2ccc(O)cc2)c(C#N)c1-c1ccc(O)c(Cl)c1 | 33.4% | 64.6% | 53.4%
13 | N#Cc1c(N)nc(Sc2ccc(O)cc2)c(C#N)c1-c1cccc(O)c1 | 23.1% | 43.1% | 34%
14 | COC(=O)c1ccc(-c2c(C#N)c(N)nc(Sc3ccc(O)cc3)c2C#N)cc1 | 0% | 0% | 0%
15 | COc1cccc(-c2c(C#N)c(N)nc(Sc3cccc(Cl)c3)c2C#N)c1 | 6.7% | 0% | 8.6%
16 | N#Cc1c(N)nc(Sc2cccc(Cl)c2)c(C#N)c1-c1ccc(Cl)cc1 | 56.5% | 52.3% | 119%
17 | COC(=O)c1ccc(-c2c(C#N)c(N)nc(Sc3ccc(C(=O)O)cc3)c2C#N)cc1 | 0% | 8.5% | 5.9%
18 | N#Cc1c(N)nc(Sc2ccc(Cl)cc2)c(C#N)c1-c1ccccc1 | 11.4% | 0% | 0%
19 | N#Cc1c(N)nc(Sc2cccc(Cl)c2)c(C#N)c1-c1ccccc1 | 0% | 0% | 0%
20 | COC(=O)c1cccc(Sc2nc(N)c(C#N)c(-c3ccccc3)c2C#N)c1 | 26.8% | 33.2% | 125%
21 | N#Cc1c(N)nc(Sc2ccccc2F)c(C#N)c1-c1cccc(O)c1 | 9.2% | 18.8% | 17.2%
22 | CC(=O)Nc1ccc(Sc2nc(N)c(C#N)c(-c3cc(F)cc(F)c3)c2C#N)cc1 | 0% | 0% | 0%
23 | COC(=O)c1ccc(-c2c(C#N)c(N)nc(Sc3cccc(C(=O)OC)c3)c2C#N)cc1 | 0% | 0% | 0%
24 | COC(=O)c1ccc(-c2c(C#N)c(N)nc(Sc3cccc(Cl)c3)c2C#N)cc1 | 0% | 0% | 0%
25 | COC(=O)c1ccc(-c2c(C#N)c(N)nc(Sc3ccc(NC(C)=O)cc3)c2C#N)cc1 | 6.4% | 13.3% | 9.4%
26 | CS(=O)(=O)c1ccc(-c2c(C#N)c(N)nc(Sc3ccc(O)cc3)c2C#N)cc1 | 0% | 0% | 0%

Reference: ChEMBL document CHEMBL1147735, “Library design, synthesis, and screening: pyridine dicarbonitriles as potential prion disease therapeutics” (J Med Chem, 2006)
